Hits are enriched below; roughly 3.5% of the tested compounds scored in any of these assays.
MrgX1 agonist = agonists of human MrgX1 receptor, primary screen, HEK293 cells, Fluo-4 calcium flux | AID 588627, 2011 | 310,000 tested, 0.44% active | Mas-related G-protein coupled receptor member X1 (Homo sapiens), Q96LB2 | B-score at 10 µM | Fluo-4 calcium fluorescence, agonist mode; active compounds read high;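 active = calcium response B-score plate-corrected fluorescence ratio at least 3 library SD, with starting fluorescence B-score inside 5 SD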
Target sequence (Q96LB2 whole entry, looked up): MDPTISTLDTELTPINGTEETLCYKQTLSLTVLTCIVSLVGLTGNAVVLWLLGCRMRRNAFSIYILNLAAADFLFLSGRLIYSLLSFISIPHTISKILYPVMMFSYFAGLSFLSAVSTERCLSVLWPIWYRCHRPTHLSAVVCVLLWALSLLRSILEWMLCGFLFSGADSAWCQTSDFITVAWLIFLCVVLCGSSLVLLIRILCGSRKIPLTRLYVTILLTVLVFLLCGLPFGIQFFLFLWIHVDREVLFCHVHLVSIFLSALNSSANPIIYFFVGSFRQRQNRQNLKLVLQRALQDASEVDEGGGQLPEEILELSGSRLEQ
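System: HEK293 cells stably expressing human MrgX1 receptor; Dosing: test compound in the initial addition of three; Schedule: overnight plating, then 30 min 37 °C plus 30 min room-temperature dye loading; Detection: kinetic calcium dye fluorescence, Fluo-4 NW; Controls: per-plate positive and negative controls for Z′ factor.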
MrgX1 antagonist = antagonists of human MrgX1 receptor, primary screen, HEK293 cells, Fluo-4 calcium flux; Mas-related G-protein coupled receptor member X1 (Homo sapiens), Q96LB2; BAM8-22 antagonism; active compounds read low; B-score at 10 µM; 310,000 tested, 1.3% active;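 active = calcium-response B-score plate-corrected more than 3 library SD below zero, starting fluorescence within 5 deviations, no agonist response on first addition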;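 also: peak minus trough fluorescence over baseline after final BAM8-22 challenge near maximal dose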
MrgX1 allo act = positive allosteric modulators of MrgX1, primary screen, HEK293 cells, Fluo-4 calcium flux; AID 588675, 2011; B-score at 10 µM; FDSS; active compounds read high; 310,000 tested, 0.63% active;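 active = plate-corrected calcium response at least 3 library SD above typical, normal starting fluorescence, not activating the receptor alone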;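 also: compound read alongside a low EC10 to EC30 dose of BAM8-22 agonist; peak minus trough fluorescence over baseline measured at the second addition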
RGS4 block = RGS4 inhibitors, primary screen, cell-based, HEK293 M3R inducible RGS4, calcium flux | Regulator of G-protein signaling 4 (Homo sapiens), P49798 | Fluo-4 calcium flux; active compounds read high; triggered by carbachol at its EC20 | B-score at 10 µM | 310,000 tested, 0.45% active;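 active = B-score, a plate-corrected calcium signal, over three deviations above library mean, with baseline fluorescence within five deviations of library mean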;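 also: RGS4 expression induced by doxycycline in cells with stable M3 receptor; B-score is computed from the integrated fluorescence ratio over baseline after carbachol; higher B-score means a larger calcium signal and so more RGS4 inhibition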
Target sequence (P49798 whole entry, looked up): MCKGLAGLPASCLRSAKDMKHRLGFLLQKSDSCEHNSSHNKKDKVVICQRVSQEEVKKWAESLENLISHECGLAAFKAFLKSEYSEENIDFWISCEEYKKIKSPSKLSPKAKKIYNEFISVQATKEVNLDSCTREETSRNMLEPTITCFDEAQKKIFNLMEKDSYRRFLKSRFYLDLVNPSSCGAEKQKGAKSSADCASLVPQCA
RGS4 act = RGS4 potentiators or activators, primary screen, cell-based, HEK293 M3R inducible RGS4, calcium flux; AID 463111, 2010; B-score at 10 µM; carbachol calcium flux Fluo4; active compounds read low; 310,000 tested, 0.92% active;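 active = B-score of the integrated calcium signal more than 4 SD below the library mean, with starting fluorescence not abnormally high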;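 also: negative B-score means reduced calcium response which marks RGS4 activation or potentiation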
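Material: Inducible-RGS4 HEK293 cells carrying M3 receptor; also added: carbachol at ECmax as muscarinic agonist stimulus; incubation: compound preincubation 20 min at room temperature before agonist; signal: Fluo4-AM (2 µM) calcium-flux fluorescence, kinetic read; measure: integrated calcium ratio converted to B score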
RGS4 block valid = enhanced carbachol calcium response, M3R/RGS4 cells, RGS4 inhibitor project, cell-based, validation screen, HEK293 M3R/RGS4, calcium flux; shares compounds with RGS4 block; carbachol calcium Fluo-4 fluorescence; carbachol added at its EC20; 0 = buffer wells, 100 = carbachol control; calcium response, % at 10 µM; 1,700 tested, 65% active;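 active = duplicate-averaged calcium response above the buffer-only control mean plus 5 SD of those controls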;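 also: integrated fluorescence ratio F max minus min over baseline F0; higher response in RGS4-induced cells means RGS4 inhibition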
RGS4 uninduced = carbachol calcium response in non-induced M3R cells, confirmation, counter-screen for RGS4 inhibitor project, cell-based, HEK293 M3R. shares compounds with RGS4 block. carbachol calcium Fluo-4; submaximal (EC20) carbachol stimulus; buffer wells 0%, carbachol control wells 100%. activity (percent), % at 10 µM. 1,900 tested, 20% active; call rule not given here;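 also: RGS4 induction absent so cells express M3R without RGS4; higher means more calcium signal and flags a non-specific hit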
M3R basal Ca ctr = second RGS4 inhibitor counter-screen in uninduced cells lacking carbachol | shares compounds with RGS4 block | HEK293 M3R/RGS4 non-induced, Fluo-4 calcium, no carbachol; normalised: buffer wells 0%, carbachol wells 100% | calcium response (agonist-mode artifact), % at 10 µM | 1,900 tested, 22% active | AID 493001;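 active = duplicate-averaged calcium rise in uninduced cells above buffer wells' mean plus 5 SD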
Active calls of the source: *; i = inactive; . = no result shown.

SMILES | MrgX1 agonist | MrgX1 antagonist | MrgX1 allo act | RGS4 block | RGS4 act | RGS4 block valid | RGS4 uninduced | M3R basal Ca ctr
CC1=NN(c2cccc(C(=O)O)c2)C(=O)/C1=C\C=C\c1ccco1 | i | i | i | 9.8* | i | 16%* | 34%* | i
CCCNc1c(NC(=O)c2cccs2)c(=O)oc2ccccc12 | i | i | i | i | i | . | . | .
S=C(NCc1ccc(Cl)cc1)NN1CCOCC1 | i | i | i | i | i | . | . | .
Cc1cc(/C=C2\C(=N)N3N=C(CC(=O)N4CCOCC4)SC3=NC2=O)c(C)n1Cc1ccccc1 | i | i | i | i | i | . | . | .
Cc1cc2ncn(S(=O)(=O)c3ccc(F)cc3)c2cc1C | i | i | i | i | i | . | . | .
COC(=O)c1nn(C23CC4CC(CC(C4)C2)C3)c2c1C(=O)N(c1ccc(F)cc1)C2=O | i | i | i | i | i | i | i | i
CCC1(c2ccccc2)NC(=O)N(CC(=O)NCc2ccc(OC)cc2)C1=O (centres undefined) | i | i | i | i | i | . | . | .
COc1ccc(C(=O)NC(=S)NNC(=O)c2cnccn2)cc1OC | i | i | i | i | i | . | . | .
O=C(O)C1CCC(Cn2c(SCc3cc(=O)n4ccccc4n3)nc3ccsc3c2=O)CC1 (centres undefined) | i | i | i | i | i | . | . | .
CC1CC(C)CN(C(=O)C(C)N(C)CC(=O)Nc2ccccc2Cl)C1 (centres undefined) | i | i | i | i | i | . | . | .
COc1ccc(Cl)cc1/C=C1/C(=O)ON=C1C | i | i | i | i | i | . | . | .
COc1ccc(C(=O)NCCCCNC(=O)c2ccc(OC)c(OC)c2)cc1OC | i | i | i | i | i | . | . | .
COC(=O)c1cc2c(ccn2-c2ccc(F)cc2)n1Cc1ccc(OC)cc1 | i | i | i | i | i | . | . | .
COc1ccc(CCNC(=O)c2cc3cc(F)ccc3nc2C)cc1OC | i | i | i | i | i | . | . | .
COc1ccc(-n2nnnc2S(=O)(=O)CC(=O)N2CCCCC2)cc1 | i | i | i | . | . | . | . | .
Cc1noc(C)c1COC(=O)c1cccc(S(=O)(=O)N2CCOCC2)c1 | i | i | i | i | i | . | . | .
O=c1cc(N=Nc2ccc(Cl)cc2)[nH]c(=O)[nH]1 | i | i | i | 17* | i | 22%* | i | i
Cc1ccc(S(=O)(=O)N(CC(=O)N=Nc2c(O)[nH]c3ccccc23)c2cccc(C)c2)cc1 | i | i | i | i | i | . | . | .
CCN(CC)CCCNC(=O)CN1N=C(c2ccc(OC)cc2)CCC1=O | i | i | i | i | i | . | . | .
Cc1ccc(S(=O)(=O)CCc2nc3ccccc3[nH]2)cc1 | i | i | i | i | i | . | . | .
Cc1[nH]nc2c1C1(C(=O)N(Cc3ccc(Cl)cc3)c3ccccc31)C(C#N)=C(N)O2 (centres undefined) | i | i | i | i | i | . | . | .
CCCC(=O)Nc1cccc(NC(=O)c2ccc3c(c2)OCO3)c1 | i | i | i | i | i | i | i | i
COc1ccc(Cl)cc1NC(=O)COC(=O)CCCN1C(=O)c2ccccc2C1=O | i | i | i | i | i | . | . | .
Cn1c(=O)[nH]c(=O)c2c1nc([N+](=O)[O-])n2Cc1ccccc1 | i | i | i | 12* | i | 71%* | 42%* | i

Screening data deposited in PubChem BioAssay by Johns Hopkins Ion Channel Center.
